Consider nine molecules from ChEMBL document CHEMBL1142301, “2'-deoxy cyclic adenosine 5'-diphosphate ribose derivatives: importance of the 2'-hydroxyl motif for the antagonistic activity of 8-substituted cADPR derivatives” (J Med Chem, 2008).

The source made the active and inactive calls. No cut-off for these calls is given here.

The subject of assay [1] is Jurkat. Briefly: Antagonist activity at human cADPR receptor in Jurkat T cells assessed as inhibition of inositol-1,4,5-triphosphate-induced calcium release. It is filed as functional, cell-based. A digest of the protocol:
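Permeabilized, store-reloaded Jurkat T cells in pH 7.2 intracellular buffer with fura2 free acid (ex 340/380 nm, em 495 nm). Analogues were tested at 100 µM against Ca2+ release triggered by 4 µM InsP3.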

The test system of assay [2] is Jurkat. Briefly: Agonist activity at human cADPR receptor in Jurkat T cells assessed as stimulation of calcium release at 100 uM. It is filed as functional, cell-based. A digest of the protocol: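 Saponin-permeabilized Jurkat T cells in intracellular buffer (20 mM HEPES, 110 mM KCl, 2 mM MgCl2, 5 mM KH2PO4, 10 mM NaCl, pH 7.2) with no extracellular Ca2+. Cells were kept on ice 2 h to reseal stores, then reloaded with ATP plus creatine phosphate/creatine kinase. Compound was added once stores were refilled. Ca2+ read by fura2 free acid (ex 340/380, em 495 nm), calibrated with CaCl2 and EGTA/Tris.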

The nature of assay [3]: (§1) Antagonist activity at human cADPR receptor in Jurkat T cells assessed as inhibition of cyclic ADP-ribose-induced calcium release. It is filed as functional, cell-based. A digest of the protocol: (§2)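 Jurkat T cells were saponin-permeabilized, resealed 2 h on ice and reloaded with Ca2+ via ATP and a creatine phosphate/creatine kinase regenerating system, in pH 7.2 KCl/HEPES intracellular buffer. Analogue inhibition of Ca2+ release evoked by 30 µM cADPR was followed by fura2 ratio (340/380 nm ex, 495 nm em), calibrated per run. IC50 values were taken from concentration–response curves.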

Assay [4] has as its system Jurkat. The assay is described as §1. It is filed as functional, cell-based. A digest of the protocol: as §2
A short description of assay [5]: (§3) Agonist activity at human cADPR receptor in sea urchin egg homogenates assessed as stimulation of calcium release. It is filed as functional, tissue-based, Lytechinus pictus. An outline of the steps: (§4)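 Lytechinus pictus eggs were spawned by intracoelomic 0.5 M KCl, dejellied and washed. Eggs were homogenized in 250 mM K gluconate, 250 mM N-methylglucamine, 20 mM HEPES, 1 mM MgCl2, pH 7.2, with 1 mM ATP, creatine kinase, phosphocreatine and protease inhibitors. Ca2+ read with 3 µM fluo-3 at 17 °C (ex 506, em 526 nm) in stirred homogenate. EC50/IC50 values come from concentration–response curves.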

A short description of assay [6]: Antagonist activity at cADPR receptor in sea urchin egg homogenates assessed as inhibition of calcium release. It is filed as functional, tissue-based, Lytechinus pictus. A digest of the protocol:
as §4

Assay [7] relates to Jurkat. Briefly: Agonist activity at human cADPR receptor in Jurkat T cells assessed as stimulation of calcium release at 100 uM.
For assay [8], the system named is Lytechinus pictus. The description is as §3. It is filed as functional, tissue-based. An outline of the steps: as §4
The subject of assay [9] is Lytechinus pictus. As to the kind of experiment: Agonist activity at human cADPR receptor in intact sea urchin egg assessed as stimulation of calcium release. It is filed as functional. A digest of the protocol:
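Intact Lytechinus pictus eggs were microinjected with rhod dextran (~10 µM intracellular), then exposed to 100 or 400 µM analogue in the bath. Ca2+ was imaged by confocal microscopy (ex 543 nm, em >560 nm).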

Take `Nc1c2ncn3c2nc[n+]1[C@@H]1O[C@H](COP(=O)([O-])OP(=O)(O)OC[C@H]2O[C@@H]3[C@H](O)[C@@H]2O)[C@@H](O)[C@H]1O`: the result in assay [1] was inactive. Also, in assay [2], the result was Active.
As for `COc1nc2c(N)[n+]3cnc2n1[C@H]1C[C@H](O)[C@@H](COP(=O)(O)OP(=O)([O-])OC[C@H]2O[C@@H]3[C@H](O)[C@@H]2O)O1`, the IC50 in assay [3] amounted to 8 µM. Further, the result in [1] was inactive. The outcome in assay [2] was Active.
With `Nc1c2ccn3c2nc[n+]1[C@@H]1O[C@H](COP(=O)([O-])OP(=O)(O)OC[C@H]2O[C@@H]3C[C@@H]2O)[C@@H](O)[C@H]1O`, the outcome in assay [4] was inactive. Also, the outcome in assay [2] was Active.
`Nc1c2nc(Br)n3c2nc[n+]1[C@@H]1O[C@H](COP(=O)([O-])OP(=O)(O)OC[C@H]2O[C@@H]3[C@H](O)[C@@H]2O)[C@@H](O)[C@H]1O`: the IC50 in assay [3] worked out at 10 µM. In addition, in [1], the result was inactive. For the same molecule, the outcome in assay [2] was Active.
Turning to `Nc1nc2c(N)[n+]3cnc2n1[C@@H]1O[C@H](COP(=O)(O)OP(=O)([O-])OC[C@H]2O[C@@H]3[C@H](O)[C@@H]2O)[C@@H](O)[C@H]1O`, the IC50 in [3] stood at 0.2 µM; in assay [6], 0.105 µM. Further, the result in [1] was inactive. Also, the outcome in assay [2] and in assay [7] was Active. Besides, the EC50 in assay [5] was found to be 89 µM.
As to `Nc1c2nc(-c3ccccc3)n3c2nc[n+]1[C@@H]1O[C@H](COP(=O)([O-])OP(=O)(O)OC[C@H]2O[C@@H]3C[C@@H]2O)[C@@H](O)[C@H]1O`, the outcome in [2] was Active.
For the molecule `Nc1c2nc(Br)n3c2nc[n+]1[C@@H]1O[C@H](COP(=O)([O-])OP(=O)(O)OC[C@H]2O[C@@H]3C[C@@H]2O)[C@@H](O)[C@H]1O`, the result in assay [2], in [8] and in assay [9] was Active.
For `Nc1nc2c(N)[n+]3cnc2n1[C@H]1C[C@H](O)[C@@H](COP(=O)(O)OP(=O)([O-])OC[C@H]2O[C@@H]3[C@H](O)[C@@H]2O)O1`, the IC50 in [3] is 6 µM; in assay [6], 0.22 µM. Also, in assay [1], the outcome was inactive. Moreover, the result in assay [2] was Active. Besides, the EC50 in assay [5] is more than 89 µM.
`Nc1c2nc(-c3ccccc3)n3c2nc[n+]1[C@@H]1O[C@H](COP(=O)([O-])OP(=O)(O)OC[C@H]2O[C@@H]3[C@H](O)[C@@H]2O)[C@@H](O)[C@H]1O`: the result in assay [2] was Active.

As a reminder, the IC50 is the concentration that inhibits the measured activity by half. A word on the EC50: it is the concentration needed to bring the measured effect to its halfway point.
